A selection: hits, their analogues and other compounds. The true share with any hit is near 12%.
MT stabilizer: stabilizes microtubules in HeLa cells | HeLa tubulin immunostaining HCS, 24 h; share of cells brighter than vehicle mean+2SD | actives 0.83% (n = 200,000) | % tubulin-high responders, % at 10 µM;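 active = plate Z-score above 3 for both tubulin-high and condensed-nucleus cell shares, with cell loss under 80%, at 10 µM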;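 also: anti alpha tubulin signal scored within the nucleus-defined area of each cell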
Autophagy HCS: autophagy modulation, high-content screen | MEF GFP-LC3 puncta imaging; test concentration mostly 10 µM | actives 0.98% (n = 190,000) | calls only at 10 µM (by protocol);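 active = percentage of spot-positive cells more than 3 SD above its plate mean, without a fluorescence outlier flag or 80% toxicity; inconclusive = no clear call, values can overlap the other calls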;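 also: spot-positive cell cutoff set from DMSO-treated cells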
CHOP inhibitor: inhibitors of CHOP induction in ER stress response | CHO-K1 CHOP-promoter luciferase, tunicamycin-induced, 15-18 h | inhibition, % at 10 µM | actives 3.8% (n = 220,000) | AID 2732;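 active = compounds that reduced the stress-induced luciferase reporter signal by more than about 70% of percent inhibition, limit read from the data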;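 also: 0% = tunicamycin plus vehicle and 100% = wells without tunicamycin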
bCat nuc transl: alters nuclear translocation of beta-catenin in HeLa cells; immunofluorescence imaging; nuclear translocation activity, % at 5 µM; actives 0.3% (n = 190,000);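 active = nuclear translocation activity above 50% at 5 µM, with a well cell count of 50 or more; inconclusive = wells under 50 cells across six images, flagged as toxic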;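 also: per-cell ratio of nuclear to cytoplasmic median beta-catenin stain intensity; plate controls were DMSO negative control for no effect and GSK-3 inhibitor IX positive control for full effect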
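assay system = human HeLa cells, endogenous beta-catenin | times = compound treatment 24 h, 37°C, 5% CO2 | detection = Anti-beta-catenin immunofluorescence on PFA-fixed, Triton-permeabilized cells, DAPI nuclei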
L major viab: reduces viability of Leishmania major promastigotes; resazurin fluorescence viability; inhibition, % at 10 µM; actives 9% (n = 200,000); in the data active = inhibition above about 50%;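 also: promastigotes grown with compound for 44 hours at 28 °C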
Dynein cargo inh: dynein cargo transport inhibition; 3617.4 mouse cells, GR-EGFP nuclear translocation imaging; test concentration mostly 20 µM; stimulated with dexamethasone, 1 µM; stronger effect = lower value; z-score, hits read low; actives 0.47% (n = 220,000); AID 1381;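 active = plate z-score of nuclear minus cytoplasmic receptor signal below a set negative limit, without overly bright fluorescence or cell loss, cut at about -3.5 in these data, passing the limit was not always enough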;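 also: z-score of nuclear minus cytoplasmic ring GR-EGFP intensity difference per well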
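Also added: dexamethasone, 1.0 µM final. Medium: tet-free, stripped-serum medium. Detection: fixed, Hoechst-stained cells imaged at 10x for EGFP. Read-out: nuclear-to-cytoplasmic GR-EGFP distribution per well. Times: induction 48 h, compound 1 h, agonist 30 min.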
The depositor's hits bear a star; i = inactive; ? = inconclusive; nt = not tested or not shown; + = active, no number.

SMILES	MT stabilizer	Autophagy HCS	CHOP inhibitor	bCat nuc transl	L major viab	Dynein cargo inh
CN(C)C=C1C(=O)N(C2CCCCC2)C(=O)N(C2CCCCC2)C1=O	5	i	77*	4	-7	-0.74
Cn1c(O)c(C=NCCN2CCOCC2)c(=O)n(C)c1=S	nt	nt	19	0	nt	0.84
Nc1c(C(=O)NCc2ccco2)c2nc3ccccc3nc2n1CCN1CCOCC1	1	i	-7	nt	7	-1
CN1C(=O)N(C)C(=O)C2(Cc3c(nc4ccccn4c3=O)N3CCC(Cc4ccccc4)CC32)C1=O (stereo unspecified)	nt	nt	nt	3	nt	nt
Nc1c(C(=O)NCc2ccco2)c2nc3ccccc3nc2n1Cc1ccc(F)cc1	5	i	51	-1	59*	0.13
O=P(Nc1cccc(F)c1)(Oc1ccccc1F)Oc1ccccc1F	nt	nt	76*	0	nt	-1.2
CCOC(=O)C(O)(c1ccc(N(CC)C(=O)OC)cc1)C(F)(F)F (stereo unspecified)	4	i	14	nt	98*	0.22
CCn1cc(C(=O)N2CCOCC2)c2ccccc21	11	i	1	-5	-8	0.38
Cc1cccc(-n2c(O)c(C)c(=O)[nH]c2=S)c1	3	i	3	0	-8	-0.24
C/C(=N\NP(=S)(c1ccccc1)c1ccccc1)c1ccc(O)cc1O	nt	nt	7	0	nt	0.93
COc1ccccc1CCNC1CCC(C)CC1 (stereo unspecified)	4	i	31	2	77*	0.21
Cc1cc(NC(=O)CCl)on1	2	i	-16	2	28	-0.95
CC/C(=N\Nc1ccccc1)c1c(O)n(C)c(=O)n(C)c1=O	3	i	1	1	61*	-0.97
Cc1cc(=O)[nH]c(SCc2nc3ccccc3c(=O)n2-c2ccccc2C)n1	4	+	-1	-6	-1	-0.12
O=[N+]([O-])/C=C1/NCCN1Cc1ccc(Cl)nc1	4	i	10	0	-7	-0.95
Clc1ccc(COC(Cn2ccnc2)c2ccc(Cl)cc2Cl)c(Cl)c1 (stereo unspecified)	4	i	40	0	99*	0.45
Cn1ccnc1P(=S)(c1nccn1C)c1nccn1C	2	i	0	-1	-9	-0.9
CNC(=O)OCC[N+](C)(C)C	nt	nt	69	nt	nt	nt
O=C1CN=C(c2cccs2)c2c(sc3c2CCCC3)N1	54*	i	nt	1	15	-0.32
COc1ccc(N2C(=O)/C(=C/C=C/c3ccccc3[N+](=O)[O-])C(=O)NC2=S)cc1	4	i	-143	1	92*	-3.5
CCCN(CCC)[C@@H]1CCc2c(F)ccc(O)c2C1	nt	nt	-15	nt	nt	nt
COc1cc2c(cc1OC)-c1c(OC)c(OC)cc3c1C(C2)N(C)CC3 (stereo unspecified)	9	i	-30	7	2	-1
CCN(CC)CCCC(C)N=C(c1ccccc1)c1c(O)n(C)c(=O)n(C)c1=O (stereo unspecified)	4	i	-16	0	95*	0.41
CC(NC1=NCCS1)c1ccccc1 (stereo unspecified)	4	i	39	-4	0	0.36
CN(C)c1ccc(CN2CC=C(c3ccc(F)cc3)CC2)cc1	3	i	5	3	96*	1.3
SMILES	MT stabilizer	Autophagy HCS	CHOP inhibitor	bCat nuc transl	L major viab	Dynein cargo inh
CCN(CC)c1ccc(/C=C2\C(=O)NC(=S)N(C)C2=O)o1	nt	nt	18	-1	nt	-0.0048
O=c1[nH]c(=O)n(-c2ccc(Br)cc2)c(O)c1C=NCCN1CCCCC1	nt	nt	-7	-2	nt	-0.56
O=C(Nc1ccc(Cl)cc1)Nc1nccs1	46*	i	nt	44	3	-1
NCCc1c[nH]c2ccccc12	3	i	-5	1	-3	-0.77
O=C(N/N=C/c1c(O)n(Cc2ccccc2)c(=O)[nH]c1=O)c1ccccc1O	11	i	-26	0	-12	-1
O=C(O)CCn1cc(C=C2C(=O)NC(=S)NC2=O)c(-c2ccccc2)n1	3	i	5	0	-3	-0.33
Cn1c(O)c(C(=NCCN2CCCCC2)c2ccccc2Cl)c(=O)n(C)c1=O	1	i	22	-6	-7	0.99
CCCC1(CCC)C(=O)NC(=Nc2ccccc2)NC1=O	4	i	14	-2	-1	-0.1
Cc1ccc(CN2CCCC(C(=O)c3sccc3C)C2)o1 (stereo unspecified)	2	i	10	2	15	0.67
O=C(CN1CC=C(c2ccccc2)CC1)Nc1cc(Cl)ccc1Cl	2	i	26	2	55*	-0.5
Cc1cc(C(=O)O)c(C)n1C1CC1	nt	nt	-1	0	nt	1.1
CCN(CC)c1ccc(N=Cc2c(O)n(-c3ccccc3)c(=O)[nH]c2=O)cc1	nt	nt	27	0	nt	-0.6
c1ccc2c(CN3CCN(C4CCCCC4)CC3)c[nH]c2c1	6	i	8	-2	75*	2.2
CC(C)(C)c1cc([N+](=O)[O-])cc(C(C)(C)C)c1O	7	i	73*	0	15	0.11
O=C1N(c2nncs2)CCN1[N+](=O)[O-]	nt	nt	10	-5	nt	-0.37
C=C(CO)CC1CC(O)[C@]2(C)OC3CC4OC5C[C@]6(C)O[C@]7(C)CCC8OC9C[C@]%10(C)OC%11C(C)=CC(=O)OC%11CC%10OC9C[C@@H](C)C8OC7CC6O[C@]5(C)C/C=C\C4OC3CC2O1 (stereo partly specified)	3	i	41	1	56*	-0.97
CCN1CCC2(CC1)NC(=O)c1ccccc1O2	4	i	19	0	-3	-0.39
CCN1CCC(O)(c2ccccc2)C(C(=O)c2ccccc2)C1 (stereo unspecified)	3	i	nt	nt	80*	0.39
c1ccc2c(CNC3CCCCC3)c[nH]c2c1	2	i	14	nt	31	-0.93
CN1CCN(C(=O)COc2ccc(S(=O)(=O)N(C)Cc3ccccc3)cc2)CC1	3	i	24	nt	9	1.2
COC(=O)[C@@]1(C#N)[C@@H]2C=CC(C(C)=O)=CN2[C@@H](C(N)=O)[C@@H]1c1ccc(F)cc1	nt	nt	-10	-2	nt	-0.99
O=C(N/N=C/c1c(O)n(Cc2ccc(F)cc2)c(=O)[nH]c1=O)c1ccccc1O	14*	i	-15	6	-6	-0.11
c1ccc(P(c2ccccn2)c2ccccn2)cc1	2	i	13	-3	0	-0.12
NC(=S)c1cn(C2OC(CO)C(O)C2O)c2ncnc(N)c12 (stereo unspecified)	nt	nt	105*	?	nt	-1.3

Bioassay records: PubChem, several laboratories
